Measurements published in ChEMBL document CHEMBL3992522, “Antileishmanial Activity of Pyrazolopyridine Derivatives and Their Potential as an Adjunct Therapy with Miltefosine” (J Med Chem, 2017).

Legend:
[1] = test system: Leishmania donovani; test: Antileishmanial activity against Leishmania donovani MHOM/IN/80/DD8 amastigote forms harboring luciferase gene infected in mouse J774 cells at 25 uM after 72 hrs by Steady-Glo reagent based luminescence assay relative to control; format: functional; settings: MHOM/IN/80/DD8, J774, 72 h, read-out: GI
Method in brief: (§1)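 Stationary-phase luciferase-expressing Dd8 promastigotes infected into J774 macrophages (4×10^4/mL seeded, 24 h, 37 °C, 5% CO2) at 1:8 macrophage:parasite for 24 h. Non-internalised parasites washed off. Compounds added at 50 and 25 µM in RPMI/10% FBS for 72 h. Lysis with Steady-Glo luciferin reagent plus PBS, luminescence read. Inhibition relative to untreated infected controls.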

[2] = Cytotoxicity against African green monkey Vero cells assessed as reduction in cell viability after 72 hrs by MTT assay; format: cell-based; settings: chlorocebus sabaeus
Method in brief: (§2)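 Vero and J774 cells seeded at 1×10^5 per well for 24 h, then exposed 72 h to seven two-fold dilutions from 500 to 7.81 μM. MTT solution (5 mg/mL stock) added for 2 h at 37 °C, formazan dissolved in DMSO and read at 540 nm. CC50 derived by the Huber and Koella method.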

[3] = test system: Mus musculus; test: Increase in TNFalpha level in Balb/c mouse splenocytes infected with Leishmania donovani amastigote forms at 25 mg/kg, po administered for 5 consecutive days measured on day 4 post last treatment by sandwich ELISA relative to control; format: functional
[4] = test system: Mus musculus; test: (§3) Increase in iNOS-mediated NO generation in Balb/c mouse splenocytes infected with Leishmania donovani amastigote forms at 5 mg/kg, po for 5 consecutive days measured on day 4 and 7 post last treatment followed by soluble Leishmania donovani promastigote antigen-stimulation for 72 hrs by Griess assay relative to control; format: functional
Method in brief: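 Splenocytes from treated infected BALB/c mice (5-day regimen, i.p. test compound, oral miltefosine; n = 5) isolated day 4 and day 7 post-treatment. Cultured in phenol red-free RPMI 1640 with 5 μg/mL SLA for 72 h at 37 °C, 5% CO2. Supernatant nitrite measured by Griess assay at 540 nm against a sodium nitrite standard curve.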

[5] = Cytotoxicity against mouse J774 cells assessed as reduction in cell viability after 72 hrs by MTT assay; format: cell-based; method in brief: as §2
[6] = test system: Mus musculus; test: Decrease in IL-10 level in Balb/c mouse splenocytes infected with Leishmania donovani amastigote forms at 25 mg/kg, po administered for 5 consecutive days measured on day 4 post last treatment by sandwich ELISA relative to control; format: functional; settings: 96 h
[7] = test system: Leishmania donovani; test: Antileishmanial activity against Leishmania donovani amastigote forms infected in Balb/c mouse assessed as inhibition of parasitic burden in liver at 5 mg/kg, po administered for 5 consecutive days measured on day 7 post last treatment by Giemsa staining based assay relative to control; format: functional; settings: 168 h
[8] = test system: Mus musculus; test: Decrease in TGFbeta level in Balb/c mouse splenocytes infected with Leishmania donovani amastigote forms at 25 mg/kg, po administered for 5 consecutive days measured on day 4 post last treatment by sandwich ELISA relative to control; format: functional; settings: 96 h
[9] = test system: Mus musculus; test: Increase in TNFalpha level in Balb/c mouse splenocytes infected with Leishmania donovani amastigote forms at 25 mg/kg, po administered for 5 consecutive days measured on day 7 post last treatment by sandwich ELISA relative to control; format: functional
[10] = Selectivity index, ratio of CC50 for mouse J774 cells to IC50 for Leishmania donovani MHOM/IN/80/DD8 amastigote forms infected in mouse J774 cells; format: toxicity, cell-based; settings: read-out: Ratio CC50/IC50
Method in brief: (§4)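 CC50: Vero or J774 cells (1×10^5/well) exposed 72 h to seven two-fold dilutions, 500–7.81 μM; MTT 2 h at 37 °C, formazan in DMSO read at 540 nm. IC50: luciferase-expressing Dd8 amastigotes in J774 macrophages (1:8), 72 h, luminescence, four-parameter Hill fit. SI = CC50/IC50, IC50 mean of three experiments.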

[11] = test system: Leishmania donovani; test: Antileishmanial activity against Leishmania donovani MHOM/IN/80/DD8 promastigote forms harboring luciferase gene at 25 uM after 72 hrs by Steady-Glo reagent based luminescence assay relative to control; format: functional; settings: MHOM/IN/80/DD8, 72 h, read-out: GI
Method in brief: (§5)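 Exponential-phase Dd8-Luc promastigotes at 1×10^6/mL in M199 with 10% FBS, 24 °C, given 50 and 25 µM for 72 h. Vehicle 0.1% DMSO. Steady-Glo added 1:1, luminescence (RLU) read. IC50 from four-parameter Hill regression, derived only where inhibition exceeded 90%. Means of at least three independent experiments.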

[12] = test system: Leishmania donovani; test: Antileishmanial activity against Leishmania donovani MHOM/IN/80/DD8 promastigote forms harboring luciferase gene at 50 uM after 72 hrs by Steady-Glo reagent based luminescence assay relative to control; format: functional; settings: MHOM/IN/80/DD8, 72 h, read-out: GI; method in brief: as §5
[13] = Selectivity index, ratio of CC50 for African green monkey Vero cells to IC50 for Leishmania donovani MHOM/IN/80/DD8 amastigote forms infected in mouse J774 cells; format: toxicity, cell-based; settings: read-out: Ratio CC50/IC50; method in brief: as §4
[14] = test system: Mus musculus; test: Increase in IL-12 level in Balb/c mouse splenocytes infected with Leishmania donovani amastigote forms at 25 mg/kg, po administered for 5 consecutive days measured on day 4 post last treatment by sandwich ELISA relative to control; format: functional
[15] = test system: Mus musculus; test: Decrease in TGFbeta level in Balb/c mouse splenocytes infected with Leishmania donovani amastigote forms at 25 mg/kg, po administered for 5 consecutive days measured on day 7 post last treatment by sandwich ELISA relative to control; format: functional; settings: 168 h
[16] = test system: Mus musculus; test: Increase in IL-12 level in Balb/c mouse splenocytes infected with Leishmania donovani amastigote forms at 25 mg/kg, po administered for 5 consecutive days measured on day 7 post last treatment by sandwich ELISA relative to control; format: functional
[17] = test system: Leishmania donovani; test: Antileishmanial activity against Leishmania donovani MHOM/IN/80/DD8 amastigote forms harboring luciferase gene infected in mouse J774 cells after 72 hrs by Steady-Glo reagent based luminescence assay; format: functional, cell-based; settings: MHOM/IN/80/DD8, J774, 72 h
[18] = test system: Mus musculus; test: Decrease in IL-10 level in Balb/c mouse splenocytes infected with Leishmania donovani amastigote forms at 25 mg/kg, po administered for 5 consecutive days measured on day 7 post last treatment by sandwich ELISA relative to control; format: functional; settings: 168 h
[19] = test system: Leishmania donovani; test: Antileishmanial activity against Leishmania donovani MHOM/IN/80/DD8 amastigote forms harboring luciferase gene infected in mouse J774 cells at 50 uM after 72 hrs by Steady-Glo reagent based luminescence assay relative to control; format: functional; settings: MHOM/IN/80/DD8, J774, 72 h, read-out: GI; method in brief: as §1
[20] = test system: Mus musculus; test: Increase in IFNgamma level in Balb/c mouse splenocytes infected with Leishmania donovani amastigote forms at 25 mg/kg, po administered for 5 consecutive days measured on day 7 post last treatment by sandwich ELISA relative to control; format: functional
[21] = test system: Leishmania donovani; test: Antileishmanial activity against Leishmania donovani amastigote forms infected in Balb/c mouse assessed as inhibition of parasitic burden in spleen at 5 mg/kg, po administered for 5 consecutive days measured on day 7 post last treatment by Giemsa staining based assay relative to control; format: functional; settings: 168 h
[22] = test system: Mus musculus; test: as §3, with “at 25” for “at 5”, “4” for “4 and 7”; format: functional
[23] = test system: Mus musculus; test: Increase in IFNgamma level in Balb/c mouse splenocytes infected with Leishmania donovani amastigote forms at 25 mg/kg, po administered for 5 consecutive days measured on day 4 post last treatment by sandwich ELISA relative to control; format: functional

In the case of `CCCCCCCCCCCCCCCCOP(=O)([O-])OCC[N+](C)(C)C` [MILTEFOSINE], the inhibition of growth at 25 µM [1] is reported as 99.8%, the CC50 at 72 h [2] is reported as 50.8 µM and the “fold change (FC)” value [3] is reported as 6.5. For the same compound, the “fold change (FC)” value [4] was 4.3, the CC50 at 72 h [5] was 55.7 µM and the inhibition in vivo at 25 mg/kg [6] was 88.7%. The inhibition in vivo at 5 mg/kg [7] was greater than 75%, the inhibition in vivo at 25 mg/kg [8] was 87.5% and the “fold change (FC)” value [9] was 5.3. The selectivity ratio [10] was 5.8, the inhibition of growth at 25 µM [11] was 100% and the inhibition of growth at 50 µM [12] was 100%. The selectivity ratio [13] was 5.3, the “fold change (FC)” value [14] was 12.9 and the inhibition in vivo at 25 mg/kg [15] was 94.6%. The “fold change (FC)” value [16] was 9.5, the IC50 [17] was 9.46 µM and the inhibition in vivo at 25 mg/kg [18] was 92.9%. The inhibition of growth at 50 µM [19] was 100%, the “fold change (FC)” value [20] was 8.1 and the inhibition in vivo at 5 mg/kg [21] was greater than 61%. For the same compound, the “fold change (FC)” value [22] was 7.4 and the “fold change (FC)” value [23] was 9.1.
